Experimental data as given in ChEMBL document CHEMBL1130239, “Synthesis and evaluation of (S)-4-(3-(2'-[11C]isopropylamino)-2-hydroxypropoxy) -2H-benzimidazol -2-one ((S)-[11C]CGP 12388) and (S)-4-(3-((1'-[18F]-fluoroisopropyl)amino)-2-hydroxypropoxy) -2H- benzimidazol-2-one ((S)-[18F]fluoro-CGP 12388) for visualization of beta-adrenoceptors with positron …” (J Med Chem, 1997).

How the values were obtained:
Rattus norvegicus [1] = species: Rattus norvegicus; experiment: Biodistribution of [18]Fluoro-CGP 12388 (10 minutes post injection) in kidney of male wistar rats; assay type: ADME, organism-based; conditions: in vivo
Method in brief: (§1)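 Pentobarbital-anesthetized (60 mg/kg ip) male Wistar rats (200 ± 20 g) received iv saline (n = 4) or 500 μg (±)-propranolol (n = 4) <1 min before 2 MBq (30 pmol) tracer in 0.3 mL. They were killed by heart extirpation at 10 or 60 min. Plasma came from blood centrifuged 3 min at 1000g. Tissue counts are expressed as DAR, mean ± SD.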

Rattus norvegicus [2] = species: Rattus norvegicus; experiment: Biodistribution of [18]Fluoro-CGP 12388 (60 minutes post injection) in red blood cells of male wistar rats; assay type: ADME, organism-based; conditions: in vivo, 1 h
Method in brief: (§2)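 Male Wistar rats (200 ± 20 g) under ip pentobarbital (60 mg/kg). Saline given iv <1 min before tracer (controls, n = 4). Tracer (2 MBq, 30 pmol) injected iv in 0.3 mL. Rats killed by heart extirpation at 60 min and tissues dissected; plasma taken by centrifugation (3 min, 1000g). Uptake given as DAR, (cpm/g tissue)/(injected cpm/body weight g), mean ± SD.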

Rattus norvegicus [3] = species: Rattus norvegicus; experiment: Biodistribution of [18]Fluoro-CGP 12388 (60 minutes post injection) in heart of male wistar rats; assay type: ADME, organism-based; conditions: in vivo, 1 h; method in brief: as §1
Rattus norvegicus [4] = species: Rattus norvegicus; experiment: Biodistribution of [18]Fluoro-CGP 12388 (60 minutes post injection) in fat of male wistar rats; assay type: ADME, organism-based, Adipose tissue; conditions: in vivo, 1 h; method in brief: as §1
Rattus norvegicus [5] = species: Rattus norvegicus; experiment: Biodistribution of [18]Fluoro-CGP 12388 (60 minutes post injection) in plasma of male wistar rats; assay type: ADME, organism-based; conditions: in vivo, 1 h; method in brief: as §2
Rattus norvegicus [6] = species: Rattus norvegicus; experiment: Biodistribution of [18]Fluoro-CGP 12388 (60 minutes post injection) in lung of male wistar rats; assay type: ADME, organism-based; conditions: in vivo, 1 h; method in brief: as §1
Rattus norvegicus [7] = species: Rattus norvegicus; experiment: Biodistribution of [18]Fluoro-CGP 12388 (10 minutes post injection) in bone of male wistar rats; assay type: ADME, organism-based, Bone element; conditions: in vivo; method in brief: as §1
Rattus norvegicus [8] = species: Rattus norvegicus; experiment: Biodistribution of [18]Fluoro-CGP 12388 (10 minutes post injection) in cortex of male wistar rats; assay type: ADME, organism-based; conditions: in vivo; method in brief: as §1
Rattus norvegicus [9] = species: Rattus norvegicus; experiment: Biodistribution of [18]Fluoro-CGP 12388 (10 minutes post injection) in muscle of male wistar rats; assay type: ADME, organism-based, Muscle tissue; conditions: in vivo; method in brief: as §1
[10] = Partition coefficient (logP); assay type: physicochemical; conditions: octanol/water
Method in brief: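 50-100 μCi of tracer in 0.1 M phosphate buffer pH 7.4 (5 mL) plus n-octanol (5 mL). Shaken vigorously for 30 min at 37 °C, five mixtures. 100 μL of each layer gamma-counted. log P from the octanol/water count ratio, n = 5. A calculated value was also obtained with Pallas 1.2.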

Rattus norvegicus [11] = species: Rattus norvegicus; experiment: Biodistribution of [18]Fluoro-CGP 12388 (60 minutes post injection) in cortex of male wistar rats; assay type: ADME, organism-based; conditions: in vivo, 1 h; method in brief: as §1
Rattus norvegicus [12] = species: Rattus norvegicus; experiment: Biodistribution of [18]Fluoro-CGP 12388 (60 minutes post injection) in trachea of male wistar rats; assay type: ADME, organism-based; conditions: in vivo, 1 h; method in brief: as §2
Rattus norvegicus [13] = species: Rattus norvegicus; experiment: Biodistribution of [18]Fluoro-CGP 12388 (60 minutes post injection) in intestine of male wistar rats; assay type: ADME, organism-based; conditions: in vivo, 1 h; method in brief: as §1
Rattus norvegicus [14] = species: Rattus norvegicus; experiment: Biodistribution of [18]Fluoro-CGP 12388 (10 minutes post injection) in intestine of male wistar rats; assay type: ADME, organism-based; conditions: in vivo; method in brief: as §1
Rattus norvegicus [15] = species: Rattus norvegicus; experiment: Biodistribution of [18]Fluoro-CGP 12388 (10 minutes post injection) in red blood cells of male wistar rats; assay type: ADME, organism-based; conditions: in vivo; method in brief: as §1
Rattus norvegicus [16] = species: Rattus norvegicus; experiment: Biodistribution of [18]Fluoro-CGP 12388 (60 minutes post injection) in spleen of male wistar rats; assay type: ADME, organism-based; conditions: in vivo, 1 h; method in brief: as §2
Rattus norvegicus [17] = species: Rattus norvegicus; experiment: Biodistribution of {18]Fluoro-CGP 12388 (60 minutes post injection) in liver of male wistar rats; assay type: ADME, organism-based; conditions: in vivo, 1 h; method in brief: as §2
Rattus norvegicus [18] = species: Rattus norvegicus; experiment: Biodistribution of [18]Fluoro-CGP 12388 (10 minutes post injection) in plasma of male wistar rats; assay type: ADME, organism-based; conditions: in vivo; method in brief: as §1
Rattus norvegicus [19] = species: Rattus norvegicus; experiment: Biodistribution of [18]Fluoro-CGP 12388 (60 minutes post injection) in cerebellum of male wistar rats; assay type: ADME, organism-based; conditions: in vivo, 1 h; method in brief: as §1
Rattus norvegicus [20] = species: Rattus norvegicus; experiment: Biodistribution of [18]Fluoro-CGP 12388 (10 minutes post injection) in liver of male wistar rats; assay type: ADME, organism-based; conditions: in vivo; method in brief: as §1
Rattus norvegicus [21] = species: Rattus norvegicus; experiment: Biodistribution of [18]Fluoro-CGP 12388 (60 minutes post injection) in kidney of male wistar rats; assay type: ADME, organism-based; conditions: in vivo, 1 h; method in brief: as §1
Rattus norvegicus [22] = species: Rattus norvegicus; experiment: Biodistribution of [18]Fluoro-CGP 12388 (10 minutes post injection) in heart of male wistar rats; assay type: ADME, organism-based; conditions: in vivo; method in brief: as §1
Rattus norvegicus [23] = species: Rattus norvegicus; experiment: Biodistribution of [18]Fluoro-CGP 12388 (60 minutes post injection) in muscle of male wistar rats; assay type: ADME, organism-based, Muscle tissue; conditions: in vivo, 1 h; method in brief: as §2
Rattus norvegicus [24] = species: Rattus norvegicus; experiment: Biodistribution of [18]Fluoro-CGP 12388 (60 minutes post injection) in bone of male wistar rats; assay type: ADME, organism-based, Bone element; conditions: in vivo, 1 h; method in brief: as §1
Rattus norvegicus [25] = species: Rattus norvegicus; experiment: Biodistribution of [18]Fluoro-CGP 12388 (10 minutes post injection) in lung of male wistar rats; assay type: ADME, organism-based; conditions: in vivo; method in brief: as §1
Rattus norvegicus [26] = species: Rattus norvegicus; experiment: Biodistribution of [18]Fluoro-CGP 12388 (10 minutes post injection) in spleen of male wistar rats; assay type: ADME, organism-based; conditions: in vivo; method in brief: as §1
Rattus norvegicus [27] = species: Rattus norvegicus; experiment: Biodistribution of [18]Fluoro-CGP 12388 (10 minutes post injection) in fat of male wistar rats; assay type: ADME, organism-based, Adipose tissue; conditions: in vivo; method in brief: as §1
Rattus norvegicus [28] = species: Rattus norvegicus; experiment: Biodistribution of [18]Fluoro-CGP 12388 (10 minutes post injection) in cerebellum of male wistar rats; assay type: ADME, organism-based; conditions: in vivo; method in brief: as §1
Rattus norvegicus [29] = species: Rattus norvegicus; experiment: Biodistribution of [18]Fluoro-CGP 12388 (10 minutes post injection) in trachea of male wistar rats; assay type: ADME, organism-based; conditions: in vivo; method in brief: as §1

CC(C[18F])NC[C@H](O)COc1cccc2[nH]c(O)nc12 (some centres undefined)
DAR (Rattus norvegicus [1]): 7.93
DAR (Rattus norvegicus [2]): 0.39
DAR (Rattus norvegicus [3]): 0.46
DAR (Rattus norvegicus [4]): 0.07
DAR (Rattus norvegicus [5]): 0.35
DAR (Rattus norvegicus [6]): 0.59
DAR (Rattus norvegicus [7]): 0.39
DAR (Rattus norvegicus [8]): 0.13
DAR (Rattus norvegicus [9]): 0.42
logP [10]: 0.44
DAR (Rattus norvegicus [11]): 0.12
DAR (Rattus norvegicus [12]): 0.37
DAR (Rattus norvegicus [13]): 0.87
DAR (Rattus norvegicus [14]): 1.52
DAR (Rattus norvegicus [15]): 0.57
DAR (Rattus norvegicus [16]): 0.41
DAR (Rattus norvegicus [17]): 0.64
DAR (Rattus norvegicus [18]): 0.51
DAR (Rattus norvegicus [19]): 0.12
DAR (Rattus norvegicus [20]): 1.62
DAR (Rattus norvegicus [21]): 0.91
DAR (Rattus norvegicus [22]): 1.09
DAR (Rattus norvegicus [23]): 0.3
DAR (Rattus norvegicus [24]): 0.41
DAR (Rattus norvegicus [25]): 1.37
DAR (Rattus norvegicus [26]): 1.17
DAR (Rattus norvegicus [27]): 0.53
DAR (Rattus norvegicus [28]): 0.17
DAR (Rattus norvegicus [29]): 0.7
